Where “and” joins values, the source holds several entries; their conditions need not be identical. Equal entries are not always repeated.
Key:
KCNQ2/KCNQ3 = KCNQ2/KCNQ3 (Homo sapiens, UniProt O43525+O43526); experiment: IonWorks automated electrophysiology, KCNQ2/KCNQ3; assay type: cell-based
Outline: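 KCNQ2/KCNQ3-expressing cells on IonWorks population patch clamp, perforated with 50 μg/mL amphotericin B, extracellular pH 7.4 and internal pH 7.2. The KCNQ2 voltage protocol was used: a 2000 ms depolarizing step, with steady-state current read at step end before and 3 min after compound. Wells needed >100 pA current and >30 MΩ seal. Dosing was 8 points, 3-fold from 30 μM, in quadruplicate.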

KCNQ2 channels [1] = target: T1, KCNQ2 channels (Homo sapiens, UniProt O43526); experiment: Thallium-based fluorescence; assay type: cell-based; conditions: 10-point CRC
Outline: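 Thallium influx read with FluxOR dye. Cells were plated at 6500/well on poly-D-lysine, cultured overnight at 37 °C and 5% CO2, and dye-loaded 90 min at room temperature in the dark. Assay buffer was HBSS with 5.8 mM K+, with 20 min compound preincubation. Stimulus brought final K+ to 15.8 mM and Tl+ to 5 mM. Reading was at 1 Hz for 10 s baseline plus 110 s; ΔF/F0 over 120 s was normalized to activator and buffer controls.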

CYP2D6 = CYP2D6 (Homo sapiens, UniProt P10635); experiment: CYP450 inhibition, CYP2D6; assay type: in vitro ADME
Sequence of CYP2D6 (P10635 whole entry): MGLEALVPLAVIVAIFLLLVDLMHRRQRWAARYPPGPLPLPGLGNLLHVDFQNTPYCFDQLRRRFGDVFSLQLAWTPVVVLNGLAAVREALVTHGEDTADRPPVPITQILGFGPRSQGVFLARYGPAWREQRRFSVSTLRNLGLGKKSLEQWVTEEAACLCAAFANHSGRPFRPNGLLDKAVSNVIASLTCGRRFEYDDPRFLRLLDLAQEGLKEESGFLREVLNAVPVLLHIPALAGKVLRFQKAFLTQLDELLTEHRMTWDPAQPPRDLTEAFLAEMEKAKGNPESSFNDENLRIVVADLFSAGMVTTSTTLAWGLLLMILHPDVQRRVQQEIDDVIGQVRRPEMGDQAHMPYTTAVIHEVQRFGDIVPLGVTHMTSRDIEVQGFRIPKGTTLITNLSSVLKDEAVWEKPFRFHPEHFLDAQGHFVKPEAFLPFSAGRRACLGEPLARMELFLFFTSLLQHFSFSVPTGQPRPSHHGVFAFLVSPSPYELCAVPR

KCNQ1 [2] = target: T2, KCNQ1 (Homo sapiens, UniProt P51787); experiment: Tl+ flux assay, KCNQ1; assay type: cell-based
CYP3A4 = CYP3A4 (Homo sapiens, UniProt P08684); experiment: CYP450 inhibition, CYP3A4; assay type: in vitro ADME
Sequence of CYP3A4 (P08684 whole entry): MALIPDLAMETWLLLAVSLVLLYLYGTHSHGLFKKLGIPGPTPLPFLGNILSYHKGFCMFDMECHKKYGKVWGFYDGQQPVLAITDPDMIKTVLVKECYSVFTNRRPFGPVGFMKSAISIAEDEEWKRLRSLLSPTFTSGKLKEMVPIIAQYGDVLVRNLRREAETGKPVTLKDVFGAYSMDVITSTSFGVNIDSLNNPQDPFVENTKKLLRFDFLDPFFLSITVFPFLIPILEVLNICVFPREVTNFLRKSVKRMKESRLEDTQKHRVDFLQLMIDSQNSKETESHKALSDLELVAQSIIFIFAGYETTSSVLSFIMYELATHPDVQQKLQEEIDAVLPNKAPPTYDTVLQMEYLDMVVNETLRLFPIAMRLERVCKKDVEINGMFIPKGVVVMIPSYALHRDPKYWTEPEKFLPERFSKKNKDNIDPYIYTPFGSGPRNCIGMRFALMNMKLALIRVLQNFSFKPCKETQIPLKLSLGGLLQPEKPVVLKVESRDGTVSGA

KCNQ2 channels [3] = target: T1, KCNQ2 channels; experiment: IonWorks automated electrophysiology; assay type: cell-based; conditions: IW EC50, KCNQ2 (enhancement of KCNQ2 currents), -10 mV step potential
Outline: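 Perforated-patch population clamp (IonWorks Quattro) on CHO cells stably expressing KCNQ2. Cells were freshly detached and seeded at 7000 cells/well in HEPES/glucose saline at pH 7.4, then perforated with 50 μg/mL amphotericin B in KCl/K-gluconate internal solution at pH 7.2. Steady-state current at the end of a 2000 ms depolarizing step was read before and after 3 min compound, as % change per well. Dosing was 8 points, 3-fold from 30 μM, in quadruplicate. Conductance was current divided by driving force; ΔV1/2 came from the same cells.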

Kir2.1 = target: T3, Kir2.1 (Homo sapiens, UniProt P63252); experiment: Tl+ flux assay, Kir2.1; assay type: cell-based
T3 sequence (P63252 1-427): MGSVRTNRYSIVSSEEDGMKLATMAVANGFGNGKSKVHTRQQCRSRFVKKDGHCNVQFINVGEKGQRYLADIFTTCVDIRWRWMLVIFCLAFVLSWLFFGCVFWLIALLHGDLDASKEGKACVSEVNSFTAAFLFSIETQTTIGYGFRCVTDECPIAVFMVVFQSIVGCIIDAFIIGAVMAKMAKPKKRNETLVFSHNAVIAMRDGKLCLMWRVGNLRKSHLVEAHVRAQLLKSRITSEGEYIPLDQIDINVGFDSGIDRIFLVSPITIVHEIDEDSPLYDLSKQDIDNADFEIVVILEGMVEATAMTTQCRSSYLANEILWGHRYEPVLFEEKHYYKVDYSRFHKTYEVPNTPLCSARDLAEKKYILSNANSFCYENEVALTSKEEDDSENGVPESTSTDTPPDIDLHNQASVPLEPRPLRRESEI

[4] = system: 68 GPCRs, ion channels and transporters; experiment: Ricerca Lead Profiling Screen; assay type: binding; conditions: 10 μM
KCNQ3 = KCNQ3 (Homo sapiens, UniProt O43525); experiment: Tl+ flux assay, KCNQ3; assay type: cell-based
KCNQ1/KCNE1 [5] = target: T4, KCNQ1/KCNE1 (Homo sapiens, UniProt P51787); experiment: Tl+ flux assay, KCNQ1/E1; assay type: cell-based
KCNQ1 [6] = target: T2, KCNQ1; experiment: IonWorks automated electrophysiology, KCNQ1; assay type: cell-based
Outline: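 KCNQ1 cells in IonWorks perforated-patch mode (50 μg/mL amphotericin B), with extracellular saline at pH 7.4. Cells were depolarized to +40 mV from the holding potential, and current was measured during the +40 mV step before and 3 min after compound. No liquid junction correction was applied; sampling was 0.625 kHz. EC50 came from 8-point, 3-fold dilutions from 30 μM, in quadruplicate.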

CYP1A2 = target: T5, CYP1A2 (Homo sapiens, UniProt P05177); experiment: CYP450 inhibition, CYP1A2; assay type: in vitro ADME
T5 sequence (P05177 1-516): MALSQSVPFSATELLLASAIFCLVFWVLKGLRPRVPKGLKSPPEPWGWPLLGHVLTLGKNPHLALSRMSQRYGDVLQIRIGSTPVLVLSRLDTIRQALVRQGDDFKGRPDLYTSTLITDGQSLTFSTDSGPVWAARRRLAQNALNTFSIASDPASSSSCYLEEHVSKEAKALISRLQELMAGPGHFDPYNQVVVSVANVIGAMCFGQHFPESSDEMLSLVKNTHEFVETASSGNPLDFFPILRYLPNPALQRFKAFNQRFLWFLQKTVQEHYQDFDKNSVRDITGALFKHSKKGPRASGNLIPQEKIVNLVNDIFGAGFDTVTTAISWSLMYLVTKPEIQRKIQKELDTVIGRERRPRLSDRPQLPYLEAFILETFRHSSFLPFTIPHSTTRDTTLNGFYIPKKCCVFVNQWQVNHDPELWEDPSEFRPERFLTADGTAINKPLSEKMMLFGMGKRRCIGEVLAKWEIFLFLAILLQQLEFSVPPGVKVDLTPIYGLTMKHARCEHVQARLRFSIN

[7] = Snapshot in vivo PK study, plasma and brain levels after IP administration; conditions: 10 mg/kg
KCNQ4 [8] = target: T6, KCNQ4 (Homo sapiens, UniProt P56696); experiment: Tl+ flux assay, KCNQ4; assay type: cell-based; conditions: versus KCNQ2, Tl+ flux assay
hERG = hERG (Homo sapiens, UniProt Q12809); experiment: IonWorks automated electrophysiology, hERG; assay type: cell-based
Sequence of hERG (Q12809 whole entry): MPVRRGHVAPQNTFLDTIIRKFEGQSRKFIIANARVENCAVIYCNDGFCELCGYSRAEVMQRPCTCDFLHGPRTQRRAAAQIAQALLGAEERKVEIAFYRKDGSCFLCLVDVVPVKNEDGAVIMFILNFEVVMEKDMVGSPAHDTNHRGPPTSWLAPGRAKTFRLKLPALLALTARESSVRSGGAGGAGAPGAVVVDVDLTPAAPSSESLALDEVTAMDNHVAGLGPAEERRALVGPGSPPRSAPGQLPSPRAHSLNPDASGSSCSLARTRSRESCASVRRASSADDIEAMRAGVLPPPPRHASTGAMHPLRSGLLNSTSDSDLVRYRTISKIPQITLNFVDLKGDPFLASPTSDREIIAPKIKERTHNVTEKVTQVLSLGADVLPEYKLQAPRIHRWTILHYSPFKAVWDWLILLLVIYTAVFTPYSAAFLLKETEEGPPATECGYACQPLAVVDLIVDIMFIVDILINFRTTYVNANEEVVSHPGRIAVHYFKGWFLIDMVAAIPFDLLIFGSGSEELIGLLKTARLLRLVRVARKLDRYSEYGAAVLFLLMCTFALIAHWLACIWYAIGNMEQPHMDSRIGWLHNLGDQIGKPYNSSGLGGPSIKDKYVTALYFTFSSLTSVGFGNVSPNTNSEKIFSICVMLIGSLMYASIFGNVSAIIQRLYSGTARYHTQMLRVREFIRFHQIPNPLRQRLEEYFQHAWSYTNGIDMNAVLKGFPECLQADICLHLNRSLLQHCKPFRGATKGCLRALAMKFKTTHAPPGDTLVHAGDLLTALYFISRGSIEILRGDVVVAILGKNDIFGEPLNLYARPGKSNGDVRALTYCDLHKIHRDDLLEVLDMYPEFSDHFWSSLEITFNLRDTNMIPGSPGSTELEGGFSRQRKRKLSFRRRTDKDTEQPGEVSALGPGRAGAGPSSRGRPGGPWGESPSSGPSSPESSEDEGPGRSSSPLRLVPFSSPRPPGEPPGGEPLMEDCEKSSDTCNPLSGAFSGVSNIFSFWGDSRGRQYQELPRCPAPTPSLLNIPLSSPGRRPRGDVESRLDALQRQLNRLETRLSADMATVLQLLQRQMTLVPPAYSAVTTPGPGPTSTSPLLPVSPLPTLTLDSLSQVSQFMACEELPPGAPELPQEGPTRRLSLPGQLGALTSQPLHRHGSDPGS

CYP2C9 = CYP2C9 (Homo sapiens, UniProt P11712); experiment: CYP450 inhibition, CYP2C9; assay type: in vitro ADME
Sequence of CYP2C9 (P11712 whole entry): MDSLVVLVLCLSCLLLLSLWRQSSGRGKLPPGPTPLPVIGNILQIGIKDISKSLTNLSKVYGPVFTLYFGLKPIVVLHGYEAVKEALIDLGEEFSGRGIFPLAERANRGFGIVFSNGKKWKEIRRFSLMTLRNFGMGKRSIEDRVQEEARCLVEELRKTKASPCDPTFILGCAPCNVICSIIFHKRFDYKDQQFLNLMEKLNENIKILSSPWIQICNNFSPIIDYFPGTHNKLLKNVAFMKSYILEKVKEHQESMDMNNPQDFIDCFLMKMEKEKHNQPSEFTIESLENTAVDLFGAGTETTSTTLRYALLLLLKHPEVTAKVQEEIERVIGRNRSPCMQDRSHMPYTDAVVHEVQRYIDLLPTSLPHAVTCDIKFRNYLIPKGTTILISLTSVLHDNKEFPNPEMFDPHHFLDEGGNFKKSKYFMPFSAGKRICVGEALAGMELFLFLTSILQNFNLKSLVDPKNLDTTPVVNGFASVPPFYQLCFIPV

KCNQ1/KCNE1 [9] = target: T4, KCNQ1/KCNE1; experiment: IonWorks automated electrophysiology, KCNQ1/KCNE1; assay type: cell-based
Outline: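 KCNQ1/KCNE1 cells in IonWorks perforated patch (50 μg/mL amphotericin B) at pH 7.4 extracellular. The protocol was a 3000 ms depolarizing step to +40 mV, then a 500 ms hyperpolarizing step. Steady-state current at +40 mV was read before and after 3 min compound exposure. Concentration-response was 8 points, 3-fold from 30 μM, in quadruplicate; sampling was 0.625 kHz.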

KCNQ5 = KCNQ5 (Homo sapiens, UniProt Q9NR82); experiment: Tl+ flux assay, KCNQ5; assay type: cell-based
KCNQ4 [10] = target: T6, KCNQ4; experiment: IonWorks automated electrophysiology, KCNQ4; assay type: cell-based; conditions: versus KCNQ2, IonWorks

- EC50 (KCNQ2/KCNQ3): 370 nM
- Fold selectivity (IW), KCNQ2/3 (KCNQ2/KCNQ3; versus KCNQ2, IonWorks): 1 fold
- maximal increase in Tl+ influx, KCNQ2 (KCNQ2 channels [1]): 56%
- EC50 (KCNQ2 channels [1]; Tl+ EC50, KCNQ2, fluorescent Tl+ influx assay): 359 nM and 360 nM
- IC50 (CYP2D6): > 30 µM
- EC50 (KCNQ1 [2]): > 30 µM
- IC50 (CYP3A4): > 30 µM
- EC50 (KCNQ2 channels [3]): 230 nM
- EC50 (Kir2.1): > 10 µM
- Fold selectivity (Tl+), Kir2.1 (Kir2.1; versus KCNQ2, Tl+ flux assay): >27 fold
- inhibition of radio ligand binding, panel of 68 GPCRs, ion channels and transporters [4]: ≤ 50%
- EC50 (KCNQ3): > 30 µM
- Fold selectivity (Tl+), KCNQ3 (KCNQ3; versus KCNQ2, Tl+ flux assay): >80 fold
- EC50 (KCNQ1/KCNE1 [5]): > 30 µM
- EC50 (KCNQ1 [6]): > 30 µM
- IC50 (CYP1A2): > 30 µM
- concentration at 1 h ([7]; brain): 476 nM
- concentration at 1 h ([7]; plasma): 1260 nM
- Fold selectivity (Tl+), KCNQ4 (KCNQ4 [8]): 6.7 fold
- IC50 (CYP2C9): > 30 µM
- EC50 (KCNQ1/KCNE1 [9]): > 30 µM
- EC50 (KCNQ5): > 30 µM
- Fold selectivity (Tl+), KCNQ5 (KCNQ5; versus KCNQ2, Tl+ flux assay): >80 fold
- Fold selectivity (IW), KCNQ4 (KCNQ4 [10]): 1.4 fold
Structure (SMILES): Cc1cc(C)c(NC(=O)C2CC3CCC2C3)c(C)c1 (stereo not drawn) [compound 1, N-Mesitylbicyclo[2.2.1]heptane-2-carboxamide]
- selectivity ratio at 20 min (KCNQ1 [2]): > 80
- selectivity ratio at 20 min (KCNQ1/KCNE1 [5]): > 80
- selectivity ratio at 3 min (KCNQ1 [6]; pH 7.4): > 80
- EC50 (hERG): > 10 µM
- selectivity ratio (hERG; human): > 28
- selectivity ratio at 3 min (KCNQ1/KCNE1 [9]; pH 7.4): > 80
